Inconclusive results are not listed.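 Rule for the calls, unless noted: active = viability increase at or above a cutoff of the median across tested compounds plus 3 SD (cut at about 8.5% in these data, passing the limit was not always enough); inconclusive = some gains above the cutoff, reason not given; inactive = the rest.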
Legend:
[1] = S. cerevisiae growth inhibition in permissive medium (OD615), pilot counter-assay for S. cerevisiae lifespan shortening project, permissive growth control (AID 705;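 active = growth inhibition above 25% in both replicates, a cutoff set 3 SD above the mean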); conditions: OD615, 24 h, at 10 µM, hits give high values
Summary of the method: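 System: S. cerevisiae with engineered DeaD lifespan system / Measured by: absorbance (optical density) at 615 nm / Read-out: reduction in yeast growth (OD615) / Times: 4 h cell pre-growth, 24 h exposure at 30 °C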

[2] = S. cerevisiae growth inhibition in restrictive medium, OD615, pilot screen, restrictive growth control, yeast lifespan reduction project (AID 706;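 active = growth inhibition above a set limit, 3 SD over mean compound inhibition, in both replicates, cut at about 43% in these data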;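 note: modified DeaD lifespan yeast strain shifted to restrictive glucose medium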); conditions: OD615, 48 h, at 10 µM, hits give high values
Summary of the method: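 System: Engineered S. cerevisiae DeaD strain | Buffer or medium: Glucose-based CSMM-D restrictive medium | Schedule: 4 h pre-incubation, 48 h exposure at 30 °C | Technique: Optical density at 615 nm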

[3] = doxorubicin toxicity protection in MRP-1 cells – H69AR cells, CellTiter-Glo, duplicate, MRP-1 activator project, pilot screen (AID 807); conditions: H69AR viability with doxorubicin, CellTiter-Glo luminescence; at 10 µM; hits give high values;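 note: compound pretreatment 18-22 h then 72 h combined with doxorubicin; 0% = doxorubicin alone and 100% = vehicle without doxorubicin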
[4] = viability of HCT116 without oncogenic beta-catenin – human colon tumor cells, pilot screen (AID 823;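 active = cell viability at or below a set limit in both duplicate runs, the limit being the all-compound median minus 4 SD, cut at about 23% in these data, passing the limit was not always enough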;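 note: 0% = wells killed by 20 µM Hyamine and 100% = untreated DMSO cell wells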); conditions: HCT116 beta-catenin knockout viability, CellTiter-Glo, 60 h; at 10 µM; hits give low values
[5] = viability of PTEN-null HCT116 cells – cell-based, HCT116 clonal line, CellTiter-Glo, pilot screen (AID 824;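 active = viability at or below 27.92% in each of two runs, the all-compound median minus 4 SD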;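 note: 0% = 20 µM Hyamine control and 100% = vehicle cell control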); conditions: HCT116 PTEN-deleted viability, 60 h, at 10 µM, hits give low values
[6] = RAM pathway blockade in budding yeast – dse1pr::URA3 reporter, 5-FOA selection, pilot screen (AID 869;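 active = inhibition over a set limit, the all-compound mean plus 3 SD, in both replicate runs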;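 note: 0% = DMSO wells with no growth and 100% = 10 µM 1-NA-PP1 with full growth; RAM network block rescues cells from 5-FOA so hits raise OD615 growth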); conditions: S. cerevisiae dse1pr::URA3 5-FOA growth, OD615, 2 d; at 10 µM; hits give high values; strain carries analog-sensitive mutant Cbk1 kinase
[7] = RAM signaling pathway blockade in yeast – S. cerevisiae, Pdr1DBD-CYC8 efflux-inhibited sensitized strain, primary screen (AID 1298;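 active = RAM network inhibition above 8.4% in each of two replicates, 3 SD over the compound average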;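 note: 0% = DMSO untreated cells without growth and 100% = 10 µM 1-NA-PP1 full growth; higher means more yeast growth rescued from 5-FOA killing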); conditions: S. cerevisiae cbk1-as DSE1-URA3 strain, 5-FOA growth OD615, 2 d; at 50 µM; hits give high values

CC(NC(=O)c1ccc2c(c1)OCO2)C1CCCO1 (stereo not given)
inactive: growth inhibition [1] -3.77% | growth inhibition [2] 7.33% | viability increase [3] -0.15% | viability [4] 96.8% | viability [5] 94.5% | inhibition [6] 1.44% | RAM network inhibition [7] -0.53%

O=C(c1c(Cl)nc2sccn12)N1CCCc2ccccc21
inactive: growth inhibition [1] -2.11% | growth inhibition [2] -6.31% | viability increase [3] -0.71% | viability [4] 100% | viability [5] 98.2% | inhibition [6] 2.37% | RAM network inhibition [7] 1.4%

O=C(CSc1nc(-c2ccco2)cc(C(F)(F)F)n1)NC1CCCC1
inactive: growth inhibition [1] -9.81% | growth inhibition [2] 5.25% | viability increase [3] -0.46% | viability [4] 89.3% | viability [5] 89.5% | inhibition [6] 0.995% | RAM network inhibition [7] 1%

O=C(CCN1CCN(CCO)CC1)Nc1ccc(F)c(F)c1
inactive: growth inhibition [1] -1.65% | growth inhibition [2] -3.58% | viability increase [3] -2.29% | viability [4] 104% | viability [5] 101% | inhibition [6] 0.265% | RAM network inhibition [7] 2.01%

Cc1nc2sc(C(c3ccco3)N3CCC(C)CC3)c(O)n2n1 (stereo not given)
inactive: growth inhibition [1] -6.81% | growth inhibition [2] 1.09% | viability increase [3] -1.29% | viability [4] 102% | viability [5] 103% | inhibition [6] 0.77% | RAM network inhibition [7] 2.81%

Cc1cc(C)n(S(=O)(=O)c2ccc(Cl)c(Cl)c2Cl)n1
inactive: growth inhibition [1] -8.03% | growth inhibition [2] 4.29% | viability increase [3] -4.34% | viability [4] 86% | viability [5] 84.6% | inhibition [6] 1.17% | RAM network inhibition [7] 3.65%

COC(=O)c1cccc(NC(=O)C(C)N2C(=O)c3ccccc3C2=O)c1 (stereo not given)
inactive: growth inhibition [1] -16.2% | growth inhibition [2] 10.2% | viability increase [3] -1.25% | viability [4] 93.4% | viability [5] 106% | inhibition [6] 1.77% | RAM network inhibition [7] 2.77%

CCOc1ccc(NC(=O)CN(c2ccc(OC)cc2)S(C)(=O)=O)cc1
inactive: growth inhibition [1] 6.96% | growth inhibition [2] -0.54% | viability increase [3] 0.19% | viability [4] 98.1% | viability [5] 98.8% | inhibition [6] 1.7% | RAM network inhibition [7] 4.91%

Cc1ccc(S(=O)(=O)N2C3C=CC(C3)C2C(=O)O)cc1 (stereo not given)
inactive: growth inhibition [1] 3.23% | growth inhibition [2] -3.31% | viability increase [3] -0.3% | viability [4] 94.3% | viability [5] 99.9% | inhibition [6] 0.08% | RAM network inhibition [7] 1.2%

Cc1cc(C(=O)N2CCN(S(C)(=O)=O)CC2)sc1-c1ccccc1
inactive: growth inhibition [1] -7.32% | growth inhibition [2] 3.48% | viability increase [3] -2.61% | viability [4] 94.9% | viability [5] 94% | inhibition [6] 3.19% | RAM network inhibition [7] 6.22%

CCn1c(CNC(=O)c2ccc(OC)cc2)nnc1SC
inactive: growth inhibition [1] -3.98% | growth inhibition [2] 3.58% | viability increase [3] -1.74% | viability [4] 90.6% | viability [5] 91.9% | inhibition [6] 1.44% | RAM network inhibition [7] 4.37%

O=C(CC1Oc2ccccc2NC1=O)NC1CCCC1 (stereo not given)
inactive: growth inhibition [1] 1.69% | growth inhibition [2] 2.71% | viability increase [3] 0.05% | viability [4] 103% | viability [5] 102% | inhibition [6] 1.33% | RAM network inhibition [7] 0.1%

CCOC(=O)c1ccc(N2CSC3=C(C#N)C(c4cccs4)CC(=O)N3C2)cc1 (stereo not given)
inactive: growth inhibition [1] 6.68% | growth inhibition [2] 28.2% | viability increase [3] -1.48% | viability [4] 103% | viability [5] 85.3% | inhibition [6] 1.52% | RAM network inhibition [7] 2.37%

CCN(CCNS(=O)(=O)c1ccc2c(c1)oc(=O)n2C)c1ccccc1
inactive: growth inhibition [1] -5.19% | growth inhibition [2] -5.92% | viability increase [3] -1.13% | viability [4] 108% | viability [5] 105% | inhibition [6] 4.3% | RAM network inhibition [7] 1.2%

CC(N=C1NS(=O)(=O)c2ccccc21)c1ccccc1 (stereo not given)
inactive: growth inhibition [1] 0.11% | growth inhibition [2] 1.27% | viability increase [3] 0.15% | viability [4] 103% | viability [5] 96.2% | inhibition [6] -0.16% | RAM network inhibition [7] 5.97%

Reference: PubChem BioAssay
